Most compounds without a hit are left out; they make up all but 4.8% or so of the library.
WT yeast gro inh – growth inhibition of WT yeast, mitochondrial fusion screen | mitochondrial fusion phenotypic screen, WT strain | inhibition, % at 10 µM | 2.1% of 190,000 active; in the data active = inhibition above about 58%; tested in S. cerevisiae
T cruzi repl – T. cruzi replication inhibition. T. cruzi beta-gal in NIH3T3, luminescence, 90 h. inhibition, % (test concentration not listed). 1.4% of 300,000 active;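 active = mean inhibition across valid replicates above about 55%, limit read from the data; inconclusive = mean below that limit but half or more replicates reach it; inactive = mean below it, under half of replicates reach it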;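 note: signal also drops with host cell toxicity which is not excluded here; 0% = plate median of DMSO wells and 100% = zero luminescence signal; higher percent means less beta-gal luminescence so fewer parasites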
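Assay system: NIH/3T3 host cells with β-galactosidase reporter T. cruzi; input: 5,000 host fibroblasts per well; compound: single 50 nL compound addition per well in DMSO; timing: ≥90 h infection period, 3 h prior cell attachment; measured by: GalScreen β-gal luminescence, detergent lysis, 60 min; evaluation: percent inhibition of parasite-derived β-gal signal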
Efflux pump inh – antifungal efflux pump inhibition, Nile Red retention. AID 485275. S. cerevisiae Candida pump triplex. 0.44% of 330,000 active. inhibition, % at 10 µM;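 active = plate passing quality check with inhibition over a set limit, or well fluorescence over plate mean plus 4 SD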;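 note: Nile Red retained in pooled yeast measured as flow cytometry median fluorescence; 0% = buffer negative control and 100% = Enniatin B positive control; higher means more Nile Red kept so more efflux inhibition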
CSC inhib – blocks cancer stem cells. cancer stem cell-like cells viability, luminescence. inhibition, % at 7.5 µM. 1.1% of 300,000 active. AID 2717; in the data active = inhibition above about 75%; inconclusive = no clear call, values can overlap the other calls; tested in HMLE shEcad cells
Beta apoptosis – beta cell apoptosis inhibition. INS-1E cytokine-induced death, ATP luminescence, 48 h; percent of positive-control rescue, neutral wells zero. protection from apoptosis, % (concentration not given with the values). 0.8% of 300,000 active. AID 435005;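 active = Every replicate reaches about 75%, or at least half do and their mean reaches it too, limit read from the data; inconclusive = At least half of replicates reach the limit but their mean does not; inactive = Under half of replicates reach the limit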;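 note: 0% = cytokine-treated negative control wells and 100% = positive control rescue; higher means more ATP so stronger rescue from cytokine killing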
SUMO Mot1 rescue – SUMOylation pathway inhibition by Mot1-301 growth rescue; S. cerevisiae Mot1-301 growth rescue, ATP luminescence, 38.5C; percent above DMSO median, 100 means doubled; growth rescue, % at 18.8 µM; 1% of 320,000 active; AID 2716;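 active = every valid replicate shows activation above 250% relative to neutral control wells; inactive = the rest, any valid replicate at or below 250%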;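 note: OY570 slx delta 5 strain wells were the positive control but not used for scaling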
* = called active by the depositor; ? = inconclusive; nt = not tested or not shown.

SMILES	WT yeast gro inh	T cruzi repl	Efflux pump inh	CSC inhib	Beta apoptosis	SUMO Mot1 rescue
CCOC(=O)/C(C#N)=C\c1cc(OC)c(OC)cc1[N+](=O)[O-]	-3	-6	0	nt	-3	5
Cc1cccc(CNc2ncnc3ccc(-c4ccc5c(c4)OCCO5)cc23)c1	nt	nt	0	12	108*	-21
CCCCCCCOC(=O)c1nc(Cl)c(Cl)c(N)c1Cl	85*	0	0	13	-4	-14
Oc1c(CN2CCOCC2)cc(COCc2ccccc2)c2cccnc12	-13	62*	0	48	98*	-5
CCC1Oc2ccc(C)cc2N(CC(=O)NC2CCCCC2)C1=O (configuration not stated)	nt	12	0	-6	-2	106
CN(CC(=O)NC(=O)NC1CCCCC1)CC(=O)Nc1ccc(Cl)cc1	nt	nt	0	-6	4	-20
Cc1ccc(NC(=O)C(Nc2cccc(C)c2)c2ccccc2)cc1 (configuration not stated)	70*	10	0	25	-2	-2
O=C(CCn1c(=O)oc2ccccc21)NC1=NCCS1	3	-10	0	0	-11	342*
C=CCc1cc(C(=O)N2CCCCC2)ccc1O	10	-5	0	2	-10	1
COC(=O)[C@@H]1CC[C@H](C)[C@@H](c2ccc(C)cc2)N1C(=O)c1ccc(/C=N/OC[C@@H](O)[C@H]2O[C@@H]3OC(C)(C)O[C@@H]3[C@H]2O)cc1	-4	28	nt	nt	nt	nt
COc1cccc(CNS(=O)(=O)/C=C/c2ccc3c(c2)OCO3)c1	10	-4	0	9	-8	-10
COc1cc(Cl)c(C)cc1NC(=O)COC(=O)c1ccc(CN2CCCC2=O)cc1	nt	nt	0	-9	-6	-4
CCOc1ccc(-n2cc(C(=O)c3cc(Cl)ccc3O)cc(C#N)c2=O)cc1	59*	-5	0	14	nt	9
O=C(O)c1ccc(NC2=C(n3nnc4ccccc43)C(=O)c3ccccc3C2=O)cc1	nt	3	0	6	-5	6
Clc1cccc(Nc2nc(-c3cccnc3)cs2)c1	39	59*	0	17	3	148
O=C(NNC(=O)c1cccnc1SCc1cccc([N+](=O)[O-])c1)c1ccccn1	1	65*	0	nt	nt	3
CCOc1ccc(NC(=S)N(Cc2ccc(N(C)C)cc2)Cc2ccco2)cc1	59*	42	0	-3	1	11
Cc1ccc(-n2c(C)nnc2SC(C)C(=O)N2CCCC2)cc1 (configuration not stated)	nt	-4	0	-32	-1	285*
COC(=O)c1sc(NC(=O)CSc2nc3cccnc3n2C)nc1C	nt	4	0	nt	-4	164
O=C(N/N=C/c1ccc(Cl)c([N+](=O)[O-])c1)c1cc(-c2ccc3c4c(cccc24)CC3)n[nH]1	nt	39	0	136*	4	0
C/C(Cn1nnc([N+](=O)[O-])n1)=N\NC(=O)c1ccccc1O	nt	43	0	-10	16	-20
CC(=O)Nc1ccc(OCC(O)CN2CCN(c3cc(Cl)ccc3C)CC2)cc1 (configuration not stated)	19	25	0	84*	nt	-10
CCC(C)Sc1ccc(-c2nc3cc(C)ccn3c2NC2CCCCC2)cc1 (configuration not stated)	nt	nt	0	nt	nt	nt
COc1ccc(/C=C/C(=O)NNC(=O)C(C)Oc2ccccc2F)cc1OC (configuration not stated)	nt	nt	0	-13	-10	7
O=C(COC(=O)c1ccccn1)NCCc1ccc(Cl)cc1	nt	nt	0	nt	1	44
SMILES	WT yeast gro inh	T cruzi repl	Efflux pump inh	CSC inhib	Beta apoptosis	SUMO Mot1 rescue
CCOC(=O)CNS(=O)(=O)c1cc(-c2nn(C)c(=O)c3ccccc23)ccc1C	70*	7	0	4	2	5
CCCCCCCCCCOC(=O)Cn1c(COc2ccccc2C)[n+](C)c2ccccc21	nt	65*	0	106*	110*	-63
COc1ccccc1NS(=O)(=O)c1cccc(NC(=O)c2ccc3ccccc3n2)c1	30	7	-1	15	0	6
Cc1ccn2c(NC3CCCC3)c(-c3ccccn3)nc2c1	76*	65*	0	62	16	nt
Cc1ccc(O)c(/C=N/NC(=O)c2[nH]ncc2Br)c1	-5	-13	0	17	84*	11
O=C(c1ccco1)N1N=C(c2ccc3nccnc3c2)CC1c1ccccc1 (configuration not stated)	17	2	0	-18	4	541*
Cc1ccc(/C=N/n2cc(-c3ccccc3)[nH]c2=S)s1	68*	31	0	-10	4	-12
Cc1ccc(S(=O)(=O)Cn2nnnc2C(c2ccc(F)cc2)N2CCC(C(N)=O)CC2)cc1 (configuration not stated)	3	-2	0	-4	nt	nt
CCC(=O)Nc1nnc(S(=O)(=O)N(C)c2ccccc2)s1	nt	-5	0	-16	1	319
N#CCCn1nc(Cc2cccc3ccccc23)c(C#N)c1N	nt	-13	0	nt	-2	331*
C=CCn1c(SCC(C)=O)nc2scc(-c3ccc(C)o3)c2c1=O	nt	8	0	-5	15	-7
Cc1ccc(Nc2c(-c3ccccn3)nc3ccc(C)cn23)cc1	70	45	0	112*	97*	66
CN(C)C(=O)/C(C#N)=C\c1cc(Br)c(Sc2ccc(Cl)cc2)o1	88*	nt	0	103*	-2	-13
C/C(CCc1ccc2c(c1)OCO2)=N\N=C1\NC(=O)CC(C(=O)Nc2ccc(Cl)cc2)S1 (configuration not stated)	73*	22	0	-13	-2	-16
Clc1ccc(-c2c[n+](Cc3ccc(Cl)c(Cl)c3)c3n2CCC3)cc1	13	nt	nt	nt	nt	nt
Cc1ccc(CSCc2nc3ccccc3[nH]2)cc1	67*	5	nt	nt	nt	nt
CCN(CCNCC(O)COc1ccccc1C(C)C)c1cccc(C)c1 (configuration not stated)	nt	28	0	100*	29	-43
O=C(CNC(=O)COc1ccccc1)NCc1cccnc1	nt	-4	0	-3	-1	3
CCCCCNCC(=O)Nc1cccc(C(=O)Nc2cccc(C(F)(F)F)c2)c1	78*	19	0	93*	32	6
COC(=O)Cn1ccc(N(C)C)c(C#N)c1=O	60*	-16	0	2	-9	4
CCN(CC)S(=O)(=O)c1cccc(C(=O)/C=C2/N(C)c3ccccc3C2(C)C)c1	-10	57*	0	41	28	-20
